This is an account of results in PMC4809803 (Oncogene, 2015).

In experiment [1] the test system is FLT3-ITD-transformed HCD-57 cells. Kind of experiment: Apoptosis assay, annexin V and propidium iodide. It is filed as cell-based, murine. The conditions noted are these: 100 and 500 nM, 24 hours.
The subject of experiment [2] is HCD-57 cells expressing FLT3-D835H. The experiment can be described thus: XTT cell viability assay, transformed HCD-57. It is filed as cell-based, murine. The settings on record: 48 hours. In general terms: Formazan colour is commonly taken as a measure of viable cells.
In experiment [3] the test system is HCD-57 cells expressing FLT3-ITD. The experiment can be described thus: XTT cell viability assay, transformed HCD-57. It is filed as cell-based, murine. The settings on record: 48 hours.
Experiment [4] has as its system parent HCD-57 cells. The experiment can be described thus: XTT cell viability assay, parent HCD-57. Format: cell-based, murine. The settings on record: 48 hours, with EPO.
The subject of experiment [5] is FLT3 signaling in FLT3-D835Y-transformed HCD-57 cells. Kind of experiment: Cell signaling western blot. Format: cell-based, murine. The settings on record: 3 hours. In a few lines:
(§1)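 EPO-independent retrovirally transformed HCD-57 cells were treated with the indicated inhibitor concentrations for 3 h. They were lysed in whole-cell buffer (25 mM β-glycerophosphate pH 7.3, EDTA/EGTA, 1% Triton X-100, 0.1 M NaCl, 1 mM vanadate, protease inhibitors) and cleared at 13 000×g. Equal total protein was run on SDS gels and immunoblotted for pFLT3 (pY591), pERK1/2 (pT202/pY204), pAKT (pS473), total FLT3/ERK/AKT and GAPDH.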

Experiment [6] concerns FLT3 signaling in FLT3-ITD-transformed HCD-57 cells. Kind of experiment: Cell signaling western blot. It is filed as cell-based, murine. The settings on record: 3 hours. In a few lines:
as §1
(In western blotting, separated proteins are transferred to a membrane and probed.)

The subject of experiment [7] is HCD-57 cells expressing FLT3-D835Y. Kind of experiment: XTT cell viability assay, transformed HCD-57. It is filed as cell-based, murine. The settings on record: 48 hours.
For experiment [8], the system named is parent HCD-57 cells. Kind of experiment: Apoptosis assay, annexin V and propidium iodide. It is filed as cell-based, murine. The settings on record: 100 and 500 nM, 24 hours, cultured with EPO.
The test system of experiment [9] is FLT3-D835Y-transformed HCD-57 cells. The experiment can be described thus: Apoptosis assay, annexin V and propidium iodide. It is filed as cell-based, murine. The conditions noted are these: 100 and 500 nM, 24 hours.
Experiment [10] concerns HCD-57 cells transformed with JAK2V617F. The settings on record: XTT, 48 hours.
Experiment [11] relates to FLT3-ITD-transformed HCD-57 cells. Kind of experiment: Cell cycle analysis, propidium iodide. It is filed as cell-based, murine. The conditions noted are these: 100 and 500 nM, 24 hours.
For experiment [12], the system named is FLT3-D835Y-transformed HCD-57 cells. Kind of experiment: Cell cycle analysis, propidium iodide. The conditions noted are these: 100 and 500 nM, 24 hours. It is filed as cell-based, murine.

For `CNC(=O)c1cc(Oc2ccc(NC(=O)Nc3ccc(Cl)c(C(F)(F)F)c3)cc2)ccn1` [sorafenib], the “percentage of apoptotic and necrotic cells” value in [1] is “potent to induce apoptosis and necrosis”; in experiment [9], “no effect”. Moreover, the entries for the “effect on cell growth/viability” value in [2], in experiment [3] and in [7] were “far less active”, “strongly inhibited” and “far less active”, respectively. The “effect on cell viability” value (in the experiment with parent HCD-57 cells [4]; in experiment [10]) was “far less active” in each case. In addition, the “phosphorylation of FLT3, ERK and Akt” value is reported as “much less effective” in experiment [5] and “strong inhibitory effect” in experiment [6]. Further, the apoptosis entry in the experiment on parent HCD-57 cells [8] is “neither JI6 nor sorafenib displayed significant effects”. The “cell cycle distribution (G1, S+G2)” value in experiment [11] and in experiment [12] was “exhibited such an effect only on the FLT3-ITD cells” in each case.
